Results on 25 compounds are retold here after ChEMBL document CHEMBL1921785, “Exploration of in vitro time point quantitative evaluation of newly synthesized benzimidazole and benzothiazole derivatives as potential antibacterial agents” (2011).

The structures appear in SMILES notation.

Holding throughout (format): functional
The subject of test [1] is Vibrio cholerae. The test can be described thus: Antibacterial activity against Vibrio cholerae MTCC 3904 assessed as zone of growth inhibition at 0.2 mg/ml after 18 to 24 hrs by Kirby-Bauer agar diffusion method. The settings on record: read-out: DIZ. On the technique in general: A growth-free zone around the sample is the usual read-out of agar diffusion tests.
Test [2] concerns Staphylococcus aureus. Kind of test: Antibacterial activity against Staphylococcus aureus MTCC 3160 assessed as zone of growth inhibition at 0.2 mg/ml after 18 to 24 hrs by Kirby-Bauer agar diffusion method. The settings on record: read-out: DIZ. In outline: (§1)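 Kirby-Bauer disc diffusion on Mueller-Hinton agar, following CLSI 2007 guidelines, with ciprofloxacin as reference drug. Read-out is the diameter of the zone of growth inhibition in mm.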

Test [3] has as its system Shigella dysenteriae. The test can be described thus: Antibacterial activity against Shigella dysenteriae assessed as zone of growth inhibition at 0.2 mg/ml after 18 to 24 hrs by Kirby-Bauer agar diffusion method. The following applies: read-out: DIZ.
Test [4] relates to Escherichia coli. The test can be described thus: Antibacterial activity against Escherichia coli MTCC 1610 assessed as zone of growth inhibition at 0.2 mg/ml after 18 to 24 hrs by Kirby-Bauer agar diffusion method. The settings on record: read-out: DIZ. In outline: as §1
Test [5] concerns Bacillus cereus. The test can be described thus: Antibacterial activity against Bacillus cereus MTCC 430 assessed as zone of growth inhibition at 0.2 mg/ml after 18 to 24 hrs by Kirby-Bauer agar diffusion method. The following applies: read-out: DIZ. In outline: as §1
In test [6] the test system is Bacillus cereus. The test can be described thus: Bactericidal activity against Bacillus cereus MTCC 430 assessed as log reduction in bacterial count at 0.2 mg/mL up to 48 hrs by time-kill assay. In outline: (§2)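 Time-kill by pour plate. Overnight 37 °C cultures in Mueller-Hinton broth were dosed at about 0.2 mg/mL and incubated at 37 °C for up to 72 h, with broth replenished every 24 h. Samples were taken over time, serially diluted, and pour-plated on MHA at 37 °C for 18–24 h. Colonies were counted as CFU/ml against untreated culture controls.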

In test [7] the test system is Staphylococcus aureus. Kind of test: Bactericidal activity against Staphylococcus aureus MTCC 3160 assessed as time required to complete extermination of bacteria at 0.2 mg/mL by time-kill assay. In outline: as §2
Test [8] relates to Vibrio cholerae. Kind of test: Bactericidal activity against Vibrio cholerae MTCC 3904 assessed as time required to complete extermination of bacteria at 0.2 mg/mL by time-kill assay.
For test [9], the system named is Bacillus cereus. The test can be described thus: Bactericidal activity against Bacillus cereus MTCC 430 assessed as time required to complete extermination of bacteria at 0.2 mg/mL by time-kill assay. An outline of the steps: as §2
Test [10] relates to Staphylococcus aureus. Kind of test: Bactericidal activity against Staphylococcus aureus MTCC 3160 assessed as time required to complete extermination of bacteria by time-kill assay. An outline of the steps: as §2
Test [11] deals with Vibrio cholerae. The test can be described thus: Antibacterial activity against Vibrio cholerae MTCC 3904 assessed as zone of growth inhibition after 18 to 24 hrs by Kirby-Bauer agar diffusion method.
In test [12] the test system is Bacillus cereus. Kind of test: Antibacterial activity against Bacillus cereus MTCC 430 assessed as zone of growth inhibition after 18 to 24 hrs by Kirby-Bauer agar diffusion method. An outline of the steps:
as §1

Test [13] has as its system Vibrio cholerae. The test can be described thus: Bactericidal activity against Vibrio cholerae MTCC 3904 assessed as time required to complete extermination of bacteria by time-kill assay.
The test system of test [14] is Bacillus cereus. The test can be described thus: Bactericidal activity against Bacillus cereus MTCC 430 assessed as time required to complete extermination of bacteria by time-kill assay. In outline:
as §2

Test [15] has as its system Shigella dysenteriae. Kind of test: Antibacterial activity against Shigella dysenteriae assessed as zone of growth inhibition at after 18 to 24 hrs by Kirby-Bauer agar diffusion method.
Test [16] has as its system Shigella dysenteriae. The test can be described thus: Bactericidal activity against Shigella dysenteriae assessed as time required to complete extermination of bacteria by time-kill assay.
The test system of test [17] is Shigella dysenteriae. The test can be described thus: Bactericidal activity against Shigella dysenteriae assessed as time required to complete extermination of bacteria at 0.2 mg/mL by time-kill assay.
The test system of test [18] is Escherichia coli. The test can be described thus: Bactericidal activity against Escherichia coli MTCC 1610 assessed as time required to complete extermination of bacteria at 0.2 mg/mL by time-kill assay. In outline:
as §2

With `CN(C)c1ccc(Cn2c(-c3ccc(N(C)C)cc3)nc3ccccc32)cc1`, the values for the zone of inhibition at 200 µg/mL with Vibrio cholerae [1], with Staphylococcus aureus [2] and in the test with Shigella dysenteriae [3] were 17 mm, 11 mm and 16 mm, respectively.

With `CC(C)(C)c1ccc(Cn2c(-c3ccc(C(C)(C)C)cc3)nc3ccccc32)cc1`, the zone of inhibition at 200 µg/mL in the test with Vibrio cholerae [1] was found to be 21 mm; with Escherichia coli [4], 17 mm; in the test on Bacillus cereus [5], 12 mm; in the test with Shigella dysenteriae [3] it was 13 mm.

For the compound `Oc1ccc(Cn2c(-c3ccc(O)cc3)nc3ccccc32)cc1`, the zone of inhibition at 200 µg/mL in the test with Shigella dysenteriae [3] amounted to 11 mm.

In the case of `CC(C)c1ccc(-c2nc3ccccc3s2)cc1`, the values for the zone of inhibition at 200 µg/mL with Staphylococcus aureus [2], with Bacillus cereus [5] and with Shigella dysenteriae [3] were 13 mm, 20 mm and 15 mm, respectively. In the test with Bacillus cereus [6], the “log reduction in bacterial count” value is recorded as 3. Also, in the test on Staphylococcus aureus [7], the Time is below 48 h.

Take `FC(F)(F)Oc1ccc(Cn2c(-c3ccc(OC(F)(F)F)cc3)nc3ccccc32)cc1`: the zone of inhibition at 200 µg/mL in the test on Vibrio cholerae [1] stood at 23 mm; in the test with Staphylococcus aureus [2] it was 10 mm; in the test on Shigella dysenteriae [3], 11 mm. Moreover, the Time was below 48 h in the test with Staphylococcus aureus [7] and below 24 h with Vibrio cholerae [8].

For the compound `COc1ccc(Br)cc1-c1nc2ccccc2s1`, the results for the zone of inhibition at 200 µg/mL in the test with Vibrio cholerae [1], in the test with Staphylococcus aureus [2] and with Bacillus cereus [5] were 17 mm, 12 mm and 21 mm, respectively.

Take `CCCCCCCn1c(CCCCCC)nc2ccccc21`: the zone of inhibition at 200 µg/mL was 16 mm in the test on Vibrio cholerae [1], 12 mm in the test with Staphylococcus aureus [2], 15 mm in the test on Bacillus cereus [5] and 21 mm with Shigella dysenteriae [3].

For `Oc1ccc(-c2nc3ccccc3s2)cc1`, the zone of inhibition at 200 µg/mL is 18 mm with Vibrio cholerae [1] and 19 mm in the test with Bacillus cereus [5]. In the test with Bacillus cereus [9], the Time was below 24 h.

Regarding `O=[N+]([O-])c1cccc(Cn2c(-c3cccc([N+](=O)[O-])c3)nc3ccccc32)c1`, the zone of inhibition at 200 µg/mL was 13 mm in the test with Vibrio cholerae [1] and 10 mm with Staphylococcus aureus [2].

In the case of `Fc1ccc(Cn2c(-c3ccc(F)cc3)nc3ccccc32)cc1`, the figures for the zone of inhibition at 200 µg/mL with Staphylococcus aureus [2] and with Bacillus cereus [5] were 10 mm and 18 mm, respectively.

`O=[N+]([O-])c1ccc(-c2nc3ccccc3s2)cc1`: the zone of inhibition at 200 µg/mL in the test on Bacillus cereus [5] was 14 mm; in the test on Shigella dysenteriae [3] it was 13 mm.

With `Cc1ccc(Cn2c(-c3ccc(C)cc3)nc3ccccc32)cc1`, the zone of inhibition at 200 µg/mL came out at 18 mm with Vibrio cholerae [1], 12 mm in the test with Staphylococcus aureus [2] and 13 mm in the test on Shigella dysenteriae [3].

`O=C(O)c1cn(C2CC2)c2cc(N3CCNCC3)c(F)cc2c1=O` [CIPROFLOXACIN]: the Time in the test with Staphylococcus aureus [10] is 48 h; in the test with Vibrio cholerae [13] it was 48 h; in the test on Bacillus cereus [14] it was 48 h; in the test on Shigella dysenteriae [16], below 72 h. Besides, the “diameter of the inhibition zone (DIZ)” value is listed as 24 mm in the test on Vibrio cholerae [11], 14 mm in the test on Bacillus cereus [12] and 14 mm in the test on Shigella dysenteriae [15].

For `c1coc(Cn2c(-c3ccco3)nc3ccccc32)c1`, the zone of inhibition at 200 µg/mL was found to be 13 mm with Vibrio cholerae [1], 10 mm in the test on Staphylococcus aureus [2] and 12 mm in the test on Shigella dysenteriae [3]. For the same compound, in the test on Staphylococcus aureus [7], the Time is below 48 h.

In the case of `Brc1ccc(Cn2c(-c3ccc(Br)cc3)nc3ccccc32)cc1`, the zone of inhibition at 200 µg/mL amounted to 16 mm with Vibrio cholerae [1], 15 mm in the test on Bacillus cereus [5] and 13 mm in the test with Shigella dysenteriae [3].

Regarding `CCOc1ccc(-c2nc3ccccc3s2)cc1OC`, the zone of inhibition at 200 µg/mL was found to be 16 mm in the test with Vibrio cholerae [1], 12 mm with Staphylococcus aureus [2] and 15 mm in the test on Shigella dysenteriae [3].

Turning to `c1ccc(Cn2c(-c3ccccc3)nc3ccccc32)cc1`, the zone of inhibition at 200 µg/mL is 33 mm in the test on Vibrio cholerae [1]; 19 mm in the test on Escherichia coli [4]; 10 mm in the test on Staphylococcus aureus [2]; 22 mm in the test with Bacillus cereus [5]; 23 mm in the test with Shigella dysenteriae [3]. Moreover, in the test on Bacillus cereus [6], the “log reduction in bacterial count” value is 3. Besides, the Time in the test on Vibrio cholerae [8] was below 24 h.

For the compound `C(=C/c1nc2ccccc2n1C/C=C/c1ccccc1)/c1ccccc1`, the results for the zone of inhibition at 200 µg/mL in the test with Vibrio cholerae [1] and in the test on Bacillus cereus [5] were 11 mm and 14 mm, respectively.

As for `CCc1ccccc1-c1nc2ccccc2s1`, the zone of inhibition at 200 µg/mL with Vibrio cholerae [1] came out at 16 mm; with Escherichia coli [4], 11 mm; with Staphylococcus aureus [2] it was 13 mm; with Bacillus cereus [5] it was 21 mm; in the test on Shigella dysenteriae [3], 35 mm. For the same compound, the “log reduction in bacterial count” value in the test on Bacillus cereus [6] is given as 3. Further, in the test with Shigella dysenteriae [17], the Time was 72 h.

As to `CCOc1cc(Cn2c(-c3ccc(O)c(OCC)c3)nc3ccccc32)ccc1O`, the figures for the zone of inhibition at 200 µg/mL in the test with Escherichia coli [4] and in the test on Staphylococcus aureus [2] were 14 mm and 23 mm, respectively. For the same compound, the Time in the test on Staphylococcus aureus [7] is below 24 h.

As to `Clc1ccc(Cn2c(-c3ccc(Cl)c(Cl)c3)nc3ccccc32)cc1Cl`, the zone of inhibition at 200 µg/mL in the test with Shigella dysenteriae [3] was 11 mm.

With `COc1cc(-c2nc3ccccc3s2)cc(OC)c1OC`, the zone of inhibition at 200 µg/mL in the test on Shigella dysenteriae [3] stood at 23 mm.

With `Oc1ccc(Br)cc1Cn1c(-c2cc(Br)ccc2O)nc2ccccc21`, the zone of inhibition at 200 µg/mL worked out at 17 mm in the test on Escherichia coli [4] and 33 mm with Bacillus cereus [5]. Moreover, the Time in the test on Bacillus cereus [9] is below 24 h.

`FC(F)(F)c1ccc(Cn2c(-c3ccc(C(F)(F)F)cc3)nc3ccccc32)cc1`: the zone of inhibition at 200 µg/mL in the test with Vibrio cholerae [1] came to 13 mm; in the test with Escherichia coli [4], 22 mm; in the test on Staphylococcus aureus [2] it was 22 mm; with Shigella dysenteriae [3] it was 19 mm. In addition, in the test with Escherichia coli [18], the Time is below 48 h.

For the compound `CCOc1ccc(-c2nc3ccccc3s2)cc1`, the zone of inhibition at 200 µg/mL in the test with Vibrio cholerae [1] is 15 mm; with Escherichia coli [4], 12 mm; with Staphylococcus aureus [2] it was 16 mm; in the test on Bacillus cereus [5], 22 mm; in the test on Shigella dysenteriae [3], 16 mm. In addition, the “log reduction in bacterial count” value with Bacillus cereus [6] came out at 3. Besides, the Time in the test on Staphylococcus aureus [7] is below 48 h.
